pIC50: −log10 of the molar value. Activity calls are given as the source filed them. The rule behind the calls is not given here.
Key:
[1] = target: T1, Calpain-1 catalytic subunit (Sus scrofa, UniProt P35750); experiment: Inhibition of full length porcine Calpain-1 complex using (H2NeK(-FAM)-EVYGMMK(DABCYL)eOH) substrate by FRET assay; conditions: for pIC50: read-out: IC50
T1 sequence (P35750 whole entry): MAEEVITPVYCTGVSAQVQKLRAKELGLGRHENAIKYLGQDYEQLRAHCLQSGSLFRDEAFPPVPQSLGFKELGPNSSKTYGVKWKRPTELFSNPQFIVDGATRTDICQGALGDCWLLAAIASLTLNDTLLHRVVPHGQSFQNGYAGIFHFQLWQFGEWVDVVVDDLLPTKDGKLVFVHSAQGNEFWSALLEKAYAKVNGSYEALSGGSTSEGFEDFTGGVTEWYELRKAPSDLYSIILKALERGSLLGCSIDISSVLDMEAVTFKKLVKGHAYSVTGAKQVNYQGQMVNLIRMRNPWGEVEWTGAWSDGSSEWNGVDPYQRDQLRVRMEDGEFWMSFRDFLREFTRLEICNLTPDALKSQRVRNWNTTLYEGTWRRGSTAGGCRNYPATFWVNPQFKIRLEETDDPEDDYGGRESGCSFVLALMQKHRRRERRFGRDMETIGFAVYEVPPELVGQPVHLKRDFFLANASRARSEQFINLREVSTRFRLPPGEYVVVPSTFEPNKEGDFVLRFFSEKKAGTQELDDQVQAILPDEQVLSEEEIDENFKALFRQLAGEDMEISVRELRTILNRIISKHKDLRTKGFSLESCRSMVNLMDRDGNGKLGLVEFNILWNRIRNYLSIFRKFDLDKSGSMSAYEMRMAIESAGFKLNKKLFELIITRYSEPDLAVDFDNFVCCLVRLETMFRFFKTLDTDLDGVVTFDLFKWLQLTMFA
How it was run: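 Purified porcine calpain-1 (25 nM) with 1 µM FAM/DABCYL α-spectrin peptide, cleaved at Tyr-Gly, in 10 mM HEPES, 10 mM DTT, 0.5 mM EDTA, 0.1% BSA, pH 6.8, at 37 °C. Compounds (5 nM–200 µM, from DMSO stock) were added before starting with 5 mM CaCl2. Fluorescence read at ex 490/em 520 nm. DMSO-alone controls were run. IC50 given as mean ± SD of three independent experiments.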

[2] = target: Calpain-1 catalytic subunit (Homo sapiens) (UniProt P07384); experiment: Inhibition of human Calpain-1 active site domain using (H2NeK(-FAM)-EVYGMMK(DABCYL)eOH) substrate by FRET assay; conditions: for pIC50: read-out: IC50
[3] = target: Calpain small subunit 1 (Homo sapiens) (UniProt P04632); experiment: Binding affinity to human Calpain-1 PEF(S) domain at 0.5 to 500 uM expressed in Escherichia coli BL21-CodonPlus (DE3) RP cells incubated for 5 mins by TNS displacement assay
Calpain small subunit 1 (Homo sapiens), sequence (P04632 whole entry, looked up): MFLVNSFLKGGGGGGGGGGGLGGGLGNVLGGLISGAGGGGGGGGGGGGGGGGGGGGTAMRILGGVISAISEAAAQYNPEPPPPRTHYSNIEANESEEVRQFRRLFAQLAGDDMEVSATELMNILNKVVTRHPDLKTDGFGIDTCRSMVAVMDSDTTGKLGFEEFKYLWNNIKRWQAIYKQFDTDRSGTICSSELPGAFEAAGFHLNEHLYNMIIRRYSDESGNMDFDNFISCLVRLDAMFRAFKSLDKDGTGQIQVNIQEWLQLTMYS

FC(F)(F)c1cccc(CSc2nnc3ccc(-c4ccccn4)nn23)c1
IC50 [1]: Not Active | IC50 [2]: Not Active

NC(=O)c1cccc(NS(=O)(=O)c2cccc(C(F)(F)F)c2)c1
IC50 [1]: Not Active | IC50 [2]: Not Active | Activity [3]: Active

O=C(NC1CCC(O)CC1)c1ccc(S(=O)(=O)Nc2cccc(C(F)(F)F)c2)cc1 (stereo not drawn)
IC50 [1]: Not Active | IC50 [2]: Not Active | Activity [3]: Active

COCCOc1nc(-c2cccc(C(F)(F)F)c2)n(-c2ccc(NC(=O)C(C)C)cc2)n1
IC50 [1]: Not Active | IC50 [2]: Not Active

FC(F)(F)c1ccc(CSc2nnc3ccc(-c4ccccn4)nn23)cc1
pIC50 [1]: 4.69 | IC50 [2]: Not Active

COCCOc1nc(-c2ccc(OC)cc2)n(-c2cccc(NC(=O)c3ccc(C)c(C(F)(F)F)c3)c2)n1
IC50 [1]: Not Active | IC50 [2]: Not Active

O=C(CSc1nnc2ccc(-c3ccccn3)nn12)Nc1cccc(C(F)(F)F)c1
pIC50 [1]: 4.53 | IC50 [2]: Not Active

O=C(O)/C(S)=C/c1ccc(I)cc1
pIC50 [1]: 4.71 | pIC50 [2]: 4.75 | Activity [3]: Active

O=C(O)c1cc(NS(=O)(=O)c2ccc(F)cc2)cnc1N1CCCCCC1
pIC50 [1]: < 4.00 | pIC50 [2]: 4.39 | Activity [3]: Active

O=C1CCCN1c1cccc(NS(=O)(=O)c2cccc(C(F)(F)F)c2)c1
IC50 [1]: Not Active | IC50 [2]: Not Active | Activity [3]: inactive

CC(C)(C)NC(=O)c1ccc(Oc2cc(F)c(CC(=O)O)cc2Cl)c(NS(=O)(=O)c2ccc(C3CC3)cc2Cl)c1 [VIDUPIPRANT]
pIC50 [1]: 5.12 | pIC50 [2]: < 4.00 | Activity [3]: Active
